# Measurements as given in ChEMBL document CHEMBL1287651, “Synthesis and in vitro antibacterial activity of fluoroquinolone derivatives containing 3-(N'-alkoxycarbamimidoyl)-4-(alkoxyimino) pyrrolidines” (2010).
# Columns and labels:
# Type in all cases: functional
# Enterococcus faecalis [1] = assay: Antibacterial activity against Enterococcus faecalis 08-10 after 18 to 24 hrs by twofold serial dilution method
# Procedure, shortened: (§1)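 MIC determined by the standard twofold serial dilution method on agar media, screening against Gram-positive and Gram-negative strains. Levofloxacin and gemifloxacin were run alongside as reference drugs.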
# Staphylococcus aureus [2] = assay: Antibacterial activity against methicillin-sensitive Staphylococcus aureus 08-2 after 18 to 24 hrs by twofold serial dilution method
# Procedure, shortened: (§2)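 Standard twofold serial agar dilution method on agar media for MIC determination. Screened against representative Gram-positive and Gram-negative strains. Levofloxacin and GMFX served as control drugs.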
# [3] = tested on: Staphylococcus epidermidis; assay: Antibacterial activity against methicillin-resistant Staphylococcus epidermidis 09-3 after 18 to 24 hrs by twofold serial dilution method; procedure, shortened: as §2
# Klebsiella pneumoniae [4] = assay: Antibacterial activity against Klebsiella pneumoniae 09-21 after 18 to 24 hrs by twofold serial dilution method; procedure, shortened: as §1
# Escherichia coli [5] = assay: Antibacterial activity against Escherichia coli ATCC 25922 after 18 to 24 hrs by twofold serial dilution method; procedure, shortened: as §1
# [6] = tested on: Staphylococcus epidermidis; assay: Antibacterial activity against methicillin-resistant Staphylococcus epidermidis 09-4 after 18 to 24 hrs by twofold serial dilution method; procedure, shortened: as §2
# Pseudomonas aeruginosa [7] = assay: Antibacterial activity against Pseudomonas aeruginosa 09-33 after 18 to 24 hrs by twofold serial dilution method; procedure, shortened: as §1
# [8] = tested on: Staphylococcus epidermidis; assay: Antibacterial activity against methicillin-resistant Staphylococcus epidermidis 09-2 after 18 to 24 hrs by twofold serial dilution method; procedure, shortened: as §2
# Staphylococcus aureus [9] = assay: Antibacterial activity against Staphylococcus aureus ATCC […] after 18 to 24 hrs by twofold serial dilution method; procedure, shortened: as §1
# Pseudomonas aeruginosa [10] = assay: Antibacterial activity against Pseudomonas aeruginosa 09-35 after 18 to 24 hrs by twofold serial dilution method; procedure, shortened: as §1
# Staphylococcus aureus [11] = assay: Antibacterial activity against methicillin-resistant Staphylococcus aureus 08-1 after 18 to 24 hrs by twofold serial dilution method; procedure, shortened: as §2
# Escherichia coli [12] = assay: Antibacterial activity against Escherichia coli 08-21 after 18 to 24 hrs by twofold serial dilution method; procedure, shortened: as §1
# [13] = tested on: Staphylococcus epidermidis; assay: Antibacterial activity against methicillin-sensitive Staphylococcus epidermidis 09-3 after 18 to 24 hrs by twofold serial dilution method; procedure, shortened: as §2
# Enterococcus faecalis [14] = assay: Antibacterial activity against Enterococcus faecalis 08-12 after 18 to 24 hrs by twofold serial dilution method; procedure, shortened: as §1
# Streptococcus pneumoniae [15] = assay: Antibacterial activity against Streptococcus pneumoniae 08-2 after 18 to 24 hrs by twofold serial dilution method; procedure, shortened: as §1
# Streptococcus pneumoniae [16] = assay: Antibacterial activity against Streptococcus pneumoniae 08-4 after 18 to 24 hrs by twofold serial dilution method; procedure, shortened: as §1
# Pseudomonas aeruginosa [17] = assay: Antibacterial activity against Pseudomonas aeruginosa 09-34 after 18 to 24 hrs by twofold serial dilution method; procedure, shortened: as §1
# Klebsiella pneumoniae [18] = assay: Antibacterial activity against Klebsiella pneumoniae 09-23 after 18 to 24 hrs by twofold serial dilution method; procedure, shortened: as §1
# Pseudomonas aeruginosa [19] = assay: Antibacterial activity against Pseudomonas aeruginosa 09-32 after 18 to 24 hrs by twofold serial dilution method; procedure, shortened: as §1
# Pseudomonas aeruginosa [20] = assay: Antibacterial activity against Pseudomonas aeruginosa ATCC 27853 after 18 to 24 hrs by twofold serial dilution method; procedure, shortened: as §1
# Enterococcus faecium [21] = assay: Antibacterial activity against Enterococcus faecium 08-7 after 18 to 24 hrs by twofold serial dilution method; procedure, shortened: as §1
# Klebsiella pneumoniae [22] = assay: Antibacterial activity against Klebsiella pneumoniae 09-22 after 18 to 24 hrs by twofold serial dilution method; procedure, shortened: as §1
# [23] = tested on: Staphylococcus epidermidis; assay: Antibacterial activity against methicillin-sensitive Staphylococcus epidermidis 09-6 after 18 to 24 hrs by twofold serial dilution method; procedure, shortened: as §2
# Enterococcus faecium [24] = assay: Antibacterial activity against Enterococcus faecium 08-2 after 18 to 24 hrs by twofold serial dilution method; procedure, shortened: as §1
# Escherichia coli [25] = assay: Antibacterial activity against Escherichia coli 08-22 after 18 to 24 hrs by twofold serial dilution method; procedure, shortened: as §1
Compound,MIC (Enterococcus faecalis [1]) [µg/mL],MIC (Staphylococcus aureus [2]) [µg/mL],MIC [3] [µg/mL],MIC (Klebsiella pneumoniae [4]) [µg/mL],MIC (Escherichia coli [5]) [µg/mL],MIC [6] [µg/mL],MIC (Pseudomonas aeruginosa [7]) [µg/mL],MIC [8] [µg/mL],MIC (Staphylococcus aureus [9]) [µg/mL],MIC (Pseudomonas aeruginosa [10]) [µg/mL],MIC (Staphylococcus aureus [11]) [µg/mL],MIC (Escherichia coli [12]) [µg/mL],MIC [13] [µg/mL],MIC (Enterococcus faecalis [14]) [µg/mL],MIC (Streptococcus pneumoniae [15]) [µg/mL],MIC (Streptococcus pneumoniae [16]) [µg/mL],MIC (Pseudomonas aeruginosa [17]) [µg/mL],MIC (Klebsiella pneumoniae [18]) [µg/mL],MIC (Pseudomonas aeruginosa [19]) [µg/mL],MIC (Pseudomonas aeruginosa [20]) [µg/mL],other results
CCO/N=C1\CN(c2c(F)cc3c(=O)c(C(=O)O)cn4c3c2OC[C@@H]4C)CC1/C(N)=N\OC (stereo not given in full),0.5,0.25,0.125,> 128,128,0.25,> 128,0.25,0.25,> 128,0.25,> 128,0.25,> 128,> 128,0.25,> 128,> 128,> 128,> 128,MIC (Enterococcus faecium [21]): > 128 µg/mL; MIC (Klebsiella pneumoniae [22]): 1 µg/mL; MIC [23]: 0.5 µg/mL; MIC (Enterococcus faecium [24]): > 128 µg/mL; MIC (Escherichia coli [25]): > 128 µg/mL
CCn1cc(C(=O)O)c(=O)c2cc(F)c(N3C/C(=N\OC)C(/C(N)=N\O)C3)c(F)c21 (stereo not given),> 128,0.25,0.25,> 128,128,1,1,1,0.25,> 128,0.25,> 128,0.25,> 128,1,> 128,1,> 128,1,1,MIC (Enterococcus faecium [21]): > 128 µg/mL; MIC (Klebsiella pneumoniae [22]): 1 µg/mL; MIC [23]: 0.25 µg/mL; MIC (Enterococcus faecium [24]): > 128 µg/mL; MIC (Escherichia coli [25]): > 128 µg/mL
CO/N=C1\CN(c2c(F)cc3c(=O)c(C(=O)O)cn4c3c2OC[C@@H]4C)CC1/C(N)=N\O (stereo not given in full),> 128,4,0.25,> 128,128,0.25,> 128,0.25,0.125,128,0.25,> 128,0.25,> 128,0.25,16,> 128,> 128,64,32,MIC (Enterococcus faecium [21]): > 128 µg/mL; MIC (Klebsiella pneumoniae [22]): 16 µg/mL; MIC [23]: 0.25 µg/mL; MIC (Enterococcus faecium [24]): > 128 µg/mL; MIC (Escherichia coli [25]): > 128 µg/mL
CCO/N=C1\CN(c2c(F)cc3c(=O)c(C(=O)O)cn4c3c2OC[C@@H]4C)CC1/C(N)=N\OCC (stereo not given in full),> 128,64,> 128,> 128,128,> 128,> 128,> 128,1,64,64,> 128,8,> 128,64,> 128,> 128,> 128,64,64,MIC (Enterococcus faecium [21]): > 128 µg/mL; MIC (Klebsiella pneumoniae [22]): > 128 µg/mL; MIC [23]: 8 µg/mL; MIC (Enterococcus faecium [24]): > 128 µg/mL; MIC (Escherichia coli [25]): > 128 µg/mL
CCO/N=C1\CN(c2c(F)cc3c(=O)c(C(=O)O)cn(C4CC4)c3c2OC(F)F)CC1/C(N)=N\OC (stereo not given),32,0.25,0.25,32,16,0.25,64,64,0.125,64,0.25,64,0.125,32,64,64,64,32,64,8,MIC (Enterococcus faecium [21]): 64 µg/mL; MIC (Klebsiella pneumoniae [22]): 32 µg/mL; MIC [23]: 0.25 µg/mL; MIC (Enterococcus faecium [24]): 64 µg/mL; MIC (Escherichia coli [25]): 64 µg/mL
CCn1cc(C(=O)O)c(=O)c2cc(F)c(N3C/C(=N\OC)C(/C(N)=N\OC)C3)c(F)c21 (stereo not given),> 128,0.25,0.25,> 128,128,0.25,> 128,2,0.25,> 128,0.25,> 128,0.25,> 128,1,1,> 128,> 128,> 128,128,MIC (Enterococcus faecium [21]): > 128 µg/mL; MIC (Klebsiella pneumoniae [22]): 1 µg/mL; MIC [23]: 0.5 µg/mL; MIC (Enterococcus faecium [24]): > 128 µg/mL; MIC (Escherichia coli [25]): > 128 µg/mL
CCO/N=C1\CN(c2nc3c(cc2F)c(=O)c(C(=O)O)cn3C2CC2)CC1/C(N)=N\OCC (stereo not given),> 128,8,8,> 128,128,32,> 128,8,2,> 128,> 128,> 128,> 128,> 128,> 128,> 128,> 128,> 128,> 128,128,MIC (Enterococcus faecium [21]): > 128 µg/mL; MIC (Klebsiella pneumoniae [22]): 128 µg/mL; MIC [23]: > 128 µg/mL; MIC (Enterococcus faecium [24]): > 128 µg/mL; MIC (Escherichia coli [25]): > 128 µg/mL
